Laboratory results from ChEMBL document CHEMBL1134413, “Effect of N-alkyl and N-alkenyl substituents in noroxymorphindole, 17-substituted-6,7-dehydro-4,5alpha-epoxy-3,14-dihydroxy-6,7:2',3'-indolomorphinans, on opioid receptor affinity, selectivity, and efficacy” (J Med Chem, 2001).
pKi: −log10 of the molar value.

Legend:
Mu-type opioid receptor [1] = molecular target: T1, Mu-type opioid receptor (Rattus norvegicus, UniProt P33535); assay: Displacement of [3H]DAMGO at mu-opioid receptor
[2] = molecular target: T2, Delta-type opioid receptor (Mus musculus, UniProt P32300); assay: Displacement of [3H]DADLE at delta-opioid receptor
[3] = molecular target: T3, Kappa-type opioid receptor (Cavia porcellus, UniProt P41144); assay: Displacement of [3H]U-69593 at opioid receptor kappa 1
Mus musculus [4] = species: Mus musculus; assay: Percentage inhibition of contraction height in mouse vas deferens (MVD) at 100 nM; assay type: functional
Method in brief: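 Agonist effect read in isolated mouse vas deferens preparation as percent inhibition of contraction height, at one test concentration.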

Mu-type opioid receptor [5] = molecular target: T1, Mu-type opioid receptor; assay: Antagonist activity of compound on agonist stimulated [35S]GTP-gamma-S binding on mu-opioid receptor; assay type: functional
Cavia porcellus [6] = species: Cavia porcellus; assay: Antagonist activity of compound in GPI/LMMP tested with PL-017; assay type: functional
Method in brief: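 Guinea pig ileum longitudinal muscle/myenteric plexus preparation. Antagonism is measured against the μ agonist PL-017 and expressed as Ke (nM). Agonist activity is recorded separately as percent inhibition of contraction height at a single stated concentration.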

Cavia porcellus [7] = species: Cavia porcellus; assay: Percentage inhibition of contraction height in guinea pig ileum longitudinal muscle myenteric plexus (GPI/LMMP) 1 uM; assay type: functional
Method in brief: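 Agonist effect read in isolated guinea pig ileum longitudinal muscle/myenteric plexus preparation as percent inhibition of contraction height, at one test concentration.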

[8] = molecular target: T2, Delta-type opioid receptor; assay: Antagonist activity of compound on agonist stimulated [35S]GTP-gamma-S binding on delta-opioid receptor; assay type: functional
[9] = molecular target: T3, Kappa-type opioid receptor; assay: Antagonist activity of compound on U50,488H stimulated [35S]GTP-gamma-S binding to opioid receptor kappa 1; assay type: functional
Mus musculus [10] = species: Mus musculus; assay: Antagonist activity of compound in mouse vas deferens tested with DPDPE; assay type: functional
Method in brief: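 Isolated mouse vas deferens. Antagonism is measured against the δ agonist DPDPE and expressed as Ke (nM). Agonist activity is recorded separately as percent inhibition of contraction height at a single stated concentration.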

[11] = molecular target: T2, Delta-type opioid receptor; assay: Antagonist activity of compound on SNC 80 stimulated [35S]GTP-gamma-S binding to delta-opioid receptor; assay type: functional
Mu-type opioid receptor [12] = molecular target: T1, Mu-type opioid receptor; assay: Antagonist activity of compound on DAMGO stimulated [35S]GTP-gamma-S binding to mu-opioid receptor; assay type: functional
Mus musculus [13] = species: Mus musculus; assay: Percentage inhibition of contraction height in mouse vas deferens (MVD) at 1 uM; assay type: functional

T3 sequence (P41144 whole entry): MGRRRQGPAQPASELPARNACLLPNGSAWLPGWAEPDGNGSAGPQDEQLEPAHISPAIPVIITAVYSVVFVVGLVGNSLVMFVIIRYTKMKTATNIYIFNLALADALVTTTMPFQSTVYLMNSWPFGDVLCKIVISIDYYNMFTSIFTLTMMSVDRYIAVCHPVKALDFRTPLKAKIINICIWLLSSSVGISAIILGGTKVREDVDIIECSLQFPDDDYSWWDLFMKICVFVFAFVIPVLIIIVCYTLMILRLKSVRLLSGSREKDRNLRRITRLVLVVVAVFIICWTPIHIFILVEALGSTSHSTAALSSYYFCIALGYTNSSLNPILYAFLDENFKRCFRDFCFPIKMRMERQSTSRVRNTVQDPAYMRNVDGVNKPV
T1 sequence (P33535 whole entry): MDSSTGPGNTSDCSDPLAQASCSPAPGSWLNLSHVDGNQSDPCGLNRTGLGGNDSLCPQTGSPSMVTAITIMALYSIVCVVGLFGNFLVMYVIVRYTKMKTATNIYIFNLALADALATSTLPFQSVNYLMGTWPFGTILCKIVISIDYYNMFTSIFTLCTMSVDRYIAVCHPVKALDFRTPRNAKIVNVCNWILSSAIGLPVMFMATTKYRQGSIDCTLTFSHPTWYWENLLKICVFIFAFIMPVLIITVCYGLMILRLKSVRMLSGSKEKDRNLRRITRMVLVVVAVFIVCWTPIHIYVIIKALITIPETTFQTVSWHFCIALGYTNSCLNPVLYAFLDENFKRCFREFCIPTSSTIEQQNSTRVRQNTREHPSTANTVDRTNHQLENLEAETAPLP
T2 sequence (P32300 whole entry): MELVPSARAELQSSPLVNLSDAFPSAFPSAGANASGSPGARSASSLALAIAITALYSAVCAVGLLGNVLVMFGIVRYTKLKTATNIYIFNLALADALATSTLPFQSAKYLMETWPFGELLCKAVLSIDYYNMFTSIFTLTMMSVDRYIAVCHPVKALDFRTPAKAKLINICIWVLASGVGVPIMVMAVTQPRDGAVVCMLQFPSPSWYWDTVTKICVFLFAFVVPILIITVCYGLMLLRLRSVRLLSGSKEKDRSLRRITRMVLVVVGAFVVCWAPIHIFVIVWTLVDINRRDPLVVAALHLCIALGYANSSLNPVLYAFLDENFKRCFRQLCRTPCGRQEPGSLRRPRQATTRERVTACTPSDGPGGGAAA

SMILES	pKi (Mu-type opioid receptor [1])	pKi [2]	pKi [3]	also measured
CC(C)CN1CC[C@]23c4c5ccc(O)c4O[C@H]2c2[nH]c4ccccc4c2C[C@@]3(O)[C@H]1C5	5.59	8.42	6.19	
CCCN1CC[C@]23c4c5ccc(O)c4O[C@H]2c2[nH]c4ccccc4c2C[C@@]3(O)[C@H]1C5		8.70	6.42	
CC(C)=CCN1CC[C@]23c4c5ccc(O)c4O[C@H]2c2[nH]c4ccccc4c2C[C@@]3(O)[C@H]1C5	5.55	7.60	5.49	
CC(C)N1CC[C@]23c4c5ccc(O)c4O[C@H]2c2[nH]c4ccccc4c2C[C@@]3(O)[C@H]1C5	< 5.18	7.48	5.21	
CCCCCCN1CC[C@]23c4c5ccc(O)c4O[C@H]2c2[nH]c4ccccc4c2C[C@@]3(O)[C@H]1C5	5.34	7.59	5.51	
CCCCN1CC[C@]23c4c5ccc(O)c4O[C@H]2c2[nH]c4ccccc4c2C[C@@]3(O)[C@H]1C5	5.89	8.08	6.05	
CCCCCN1CC[C@]23c4c5ccc(O)c4O[C@H]2c2[nH]c4ccccc4c2C[C@@]3(O)[C@H]1C5	5.55	7.80	5.70	
C/C=C/CN1CC[C@]23c4c5ccc(O)c4O[C@H]2c2[nH]c4ccccc4c2C[C@@]3(O)[C@H]1C5	5.92	8.13	6.02	inhibition at 0.1 µM (Mus musculus [4]): 12%; pKi (Mu-type opioid receptor [5]): 7.52; Ke (Cavia porcellus [6]): 5500 nM; Inhibition (Cavia porcellus [7]): 22%; pKi [8]: 9.17; pKi [9]: 6.93; Ke (Mus musculus [10]): 26 nM
CC(C)CCN1CC[C@]23c4c5ccc(O)c4O[C@H]2c2[nH]c4ccccc4c2C[C@@]3(O)[C@H]1C5	5.89	8.32	6.17	
CCN1CC[C@]23c4c5ccc(O)c4O[C@H]2c2[nH]c4ccccc4c2C[C@@]3(O)[C@H]1C5	5.60	8.30	5.52	inhibition at 0.1 µM (Mus musculus [4]): 9%; pKi [11]: 8.49; pKi (Mu-type opioid receptor [12]): 6.54; Ke (Cavia porcellus [6]): 96 nM; Inhibition (Cavia porcellus [7]): 1.2%; pKi [9]: < 6.00; Ke (Mus musculus [10]): 9.6 nM
CCCCCCCN1CC[C@]23c4c5ccc(O)c4O[C@H]2c2[nH]c4ccccc4c2C[C@@]3(O)[C@H]1C5	5.34	7.10	< 5.15	
Cl.Oc1ccc2c3c1O[C@H]1c4[nH]c5ccccc5c4C[C@@]4(O)[C@@H](C2)N(CC2CC2)CC[C@]314 [NALTRINDOLE HYDROCHLORIDE]		9.66	7.52	Ke (Cavia porcellus [6]): 43 nM; Inhibition (Cavia porcellus [7]): 18%; pKi [8]: 10.52; pKi [9]: 8.33; inhibition at 1 µM (Mus musculus [13]): 16%; Ke (Mus musculus [10]): 0.49 nM
CN1CC[C@]23c4c5ccc(O)c4O[C@H]2c2[nH]c4ccccc4c2C[C@@]3(O)[C@H]1C5 [OXYMORPHINDOLE]	7.18			
